# Source: PubChem BioAssay (The Scripps Research Institute Molecular Screening Center)
# GPR7 antag: human neuropeptides B/W receptor 1 antagonism; GPR7-expressing cells, fluorescence antagonist assay; inhibition, % at 4.4 µM; 290,000 tested, 1.1% active; AID 1861; in the data active = inhibition above about 16%, passing the limit was not always enough;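 note: cells stimulated with the agonist NPW; 0% = agonist with vehicle and 100% = vehicle without agonist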
# OX1R antag-1: antagonists of human orexin 1 receptor; AID 434989; 330,000 tested, 0.43% active; O43613; CHO/OX1R cells, Fluo-8 calcium fluorescence, orexin A; inhibition, % at 5 µM;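 active = inhibition above its plate's threshold, mean inhibition of all tested compounds on the plate plus 3 SD, cut at about 37% in these data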;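 note: 0% = orexin A challenge wells and 100% = SB-334867-A antagonist wells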
# Target sequence (O43613 whole entry, looked up): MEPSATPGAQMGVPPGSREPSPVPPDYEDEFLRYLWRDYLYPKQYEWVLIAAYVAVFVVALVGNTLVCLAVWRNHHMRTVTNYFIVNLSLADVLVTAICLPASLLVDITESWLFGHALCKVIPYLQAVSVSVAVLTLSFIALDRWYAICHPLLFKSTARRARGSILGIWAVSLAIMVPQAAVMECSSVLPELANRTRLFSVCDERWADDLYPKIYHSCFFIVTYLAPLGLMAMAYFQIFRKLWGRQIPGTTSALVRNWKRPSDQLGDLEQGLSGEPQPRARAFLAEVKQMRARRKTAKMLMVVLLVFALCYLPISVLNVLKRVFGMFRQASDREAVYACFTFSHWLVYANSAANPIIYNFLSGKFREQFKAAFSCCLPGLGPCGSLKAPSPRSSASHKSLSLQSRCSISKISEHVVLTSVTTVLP
# CHO parental Ca: counter-screen for OX1R antagonists: effect in parental CHO cells; inhibition, % at 5.6 µM; parental CHO-K1, ATP-induced calcium, Fluo-8 fluorescence; 330,000 tested, 0.63% active; AID 463079;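 active = inhibition above that plate's mean sample inhibition plus 3 SD, cut at about 26% in these data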;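 note: 0% = ATP-challenged DMSO wells and 100% = DMSO wells without ATP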
#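 test system = CHO parental line | reagent = ATP stimulus | measured by = intracellular calcium via Fluo-8 no-wash fluorescent dye | control set = ATP and no-ATP DMSO wells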
# OX1R antag-2: blocks the human orexin 1 receptor | O43613 | OX1R-expressing cells, FRET antagonist read-out | 330,000 tested, 1.8% active | inhibition, % at 6.6 µM; in the data active = inhibition mostly above about 38%, no sharp cut-off; inactive = mostly below about 40%;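 note: 0% = agonist challenge alone and 100% = reference antagonist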
# TAAR1 ag: human TAAR1 agonism. 360,000 tested, 0.99% active. activation, % at 3 µM. CHO RD-HGA16 TAAR1, Fluo-8 calcium fluorescence; vehicle wells 0%, saturating PEA agonist 100%. Q96RJ0;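 active = activation above the mean activation of all test compounds in the run plus 3 SD, cut at about 38% in these data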
#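 Test system: RD-HGA16 (CHO) cells co-expressing Gα16 and hTAAR1 / Benchmarks: DMSO vehicle as 0%, PEA at EC100 as 100% / Repeats: no replicates (n 1) / Measure: % activation from peak over basal fluorescence ratio, DMSO-to-PEA scaled / Timing: 17-24 h plating, Fluo-8 75 min 37 °C, 30 min RT / Technique: kinetic Fluo-8 calcium fluorescence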
# TAAR1 antag: antagonists of human TAAR1; CHO RD-HGA16 TAAR1, Fluo-8 calcium fluorescence, antagonist; inhibition, % at 3 µM; 360,000 tested, 1.5% active; AID 624466;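 active = inhibition above a per-plate cutoff, the mean inhibition of test compounds on that plate plus 3 SD, cut at about 49% in these data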;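 note: 0% = DMSO plus EC80 beta-PEA response and 100% = DMSO alone without agonist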
#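 Test system: CHO RD-HGA16 cells bearing hTAAR1 | Reagent: β-PEA, EC80 | Compound dosing: 3 µM, single point | Schedule: Dye loading 75 min at 37 °C, then 30 min room temperature | Signal: Calcium fluorescence with Fluo-8 | Evaluation: Percent inhibition of PEA-evoked calcium signal, max/basal emission ratio | Control set: DMSO-only wells and EC80 β-PEA-stimulated wells | Repeats: Singlicate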
# Starred values were filed as active, the others as inactive; . = no result shown. An excerpt weighted towards active compounds, which were near 4.6% of everything screened.
SMILES,GPR7 antag,OX1R antag-1,CHO parental Ca,OX1R antag-2,TAAR1 ag,TAAR1 antag
O=C(CN(Cc1ccco1)Cc1ccco1)Nc1cc(S(=O)(=O)N2CCCCC2)ccc1Cl,.,74*,48*,10,7,36
Cc1ccc(C(=O)Nc2ccc(C(=O)N/N=C/c3ccccn3)cc2)cc1,-10,20,35*,22,4,32
O=C(N/N=C/c1cccc(O)c1)c1ccc(COc2cccc3cccnc23)cc1,-16,-21,-21,14,19,10
COc1ccc(C(=O)Nc2ccc(N3CCCCCC3)cc2)cc1S(=O)(=O)N1CCOCC1,.,-2,-2,14,4,18
CC(CC(=O)c1ccccc1)=NCCCN=C(C)CC(=O)c1ccccc1,.,.,.,.,-2,-24
Cc1ccc(OCCC(=O)OCC(=O)N2CCN(S(=O)(=O)c3ccc(C)cc3)CC2)cc1,.,-11,1,22,5,-21
COc1cc2nc(N(CCCN(C)C)C(=O)c3ccc(S(=O)(=O)N4CCc5ccccc54)cc3)sc2cc1OC,.,-18,-14,9,40*,-9
COc1ccccc1CNc1nc(NCc2ccccc2)nc2ccsc12,.,.,.,.,50*,95*
Cc1ccc(-n2c(Cl)c(Cl)nc(Cl)c2=O)cc1,52*,16,23,16,.,.
CCOC(=O)CN1C(=O)S/C(=C/c2ccc(O)c([N+](=O)[O-])c2)C1=O,-3,-6,-7,56*,7,7
COc1cc(C(=O)COC(=O)c2ccncc2)cc(OC)c1OC,.,2,-14,16,1,-11
CC1=C(C(=O)N2CCOCC2)CC(CC(=O)NCc2cccs2)C(=O)N1Cc1ccc(F)cc1 (centres undefined),.,.,.,.,-1,-10
CCn1c(CSc2nc3ccccc3s2)nc2ccccc21,-5,79*,55*,100*,20,38
NCCc1ccn[nH]1,.,-2,3,4,40*,-10
CC(C)c1ccc(/C=C/C(=O)NC(=S)Nc2ccc(CN3CCOCC3)cc2)cc1,-9,-3,-5,24,7,67*
COc1ccc2c(c1)c(C(C)=O)c(C)n2C,0,-15,-1,8,0,-15
CCN(CC(=O)Nc1ccc(Br)cc1)CC(=O)Nc1cc(C)on1,.,.,.,.,7,-15
COc1cc(C(=O)Nc2cccc(NC(=O)c3ccccc3)c2)cc(OC)c1OC,-22,-16,-15,8,14,46
O=C(CCS(=O)(=O)c1ccccc1)Nc1ccc(-c2nc3ccccc3s2)cc1,-17,-19,-6,13,5,9
CC(C)COC(=O)N1CCCCC1c1cc(C(=O)Nc2ccccc2)no1 (centres undefined),.,.,.,.,10,-13
CS(=O)(=O)NNC(=O)C1Cc2c(ccc3ccccc23)O1 (centres undefined),-10,-8,-1,13,1,-18
COc1ccc(-c2cn[nH]c2-c2ccc(OCc3ccccc3)cc2O)cc1,-16,16,54*,8,-1,10
CCCCCc1c(CC)ncn1CCc1ccccc1OC,.,.,.,.,48*,53*
CCOC(=O)C1(C)CCN1C(=O)c1ccc2ccccc2c1 (centres undefined),.,.,.,.,3,-15
CCN(CC(=O)Nc1cc(Cl)ccc1C)C(=O)CCOc1ccc(C)cc1,.,-37,-21,28,-3,-25
SMILES,GPR7 antag,OX1R antag-1,CHO parental Ca,OX1R antag-2,TAAR1 ag,TAAR1 antag
CN(C)C1=NC[C@H](Cc2ccccc2)N1CCCC1CCCCC1,.,-9,19,15,48*,5
CC1CC2C(C(O)CC3(C)C2CCC3(O)C(=O)CO)C2(C)C=CC(=O)C=C12 (centres undefined),.,.,.,.,2,-9
COc1ccc(NC(=O)CC2SC(=NCC3CCCO3)NC2=O)c([N+](=O)[O-])c1 (centres undefined),-21,-21,-2,50*,3,-14
Cc1c(NC(=O)c2ccc3c(c2)OCO3)cccc1-c1nc2ccccc2o1,9,-5,-25,52*,9,17
COC(=O)c1ccc(OCC(=O)NCCC2=CCCCC2)c(OC)c1,.,-12,-18,16,17,-5
C=C1CCN(c2ccc(C(=O)O)cc2[N+](=O)[O-])CC1,.,-15,-6,70*,.,.
CC(C)C(NS(=O)(=O)c1c(Cl)cccc1Cl)C(=O)OCC(=O)c1c[nH]c2ccccc12 (centres undefined),0,-7,-12,24,7,20
CCCCCCCn1c2c(c(=N)c3c1CCC3)CCCC2,62*,.,.,.,12,12
CC1CCc2cc(F)ccc2N1C(=O)C12CCC(C)(C(=O)O1)C2(C)C (centres undefined),-1,-34,-14,4,9,-4
